Results as given in ChEMBL document CHEMBL1121637, “Tumor inhibitory triazenes. 2. Variation of antitumor activity within an homologous series” (J Med Chem, 1980).

Tests used:
Mus musculus [1] = experiment: Percent increase in life span of TLX/5 lymphoma bearing mice at dose of 100 mg/kg; type: functional
Outline: (§1)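 Female CBA/LAC mice with subcutaneously transplanted TLX/5 lymphoma. Drug given i.p. in saline (about pH 7.5) once daily for 5 consecutive days, starting 3 days after transplant. Doses ran 12.5–400 mg/kg, with lower doses made by serial dilution. Five mice per dose; survival time compared with 10 untreated controls. ILS ≥20% counted significant. Minimum dose for 50% ILS expressed in mol/kg.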

Mus musculus [2] = experiment: Percent increase in life span of TLX/5 lymphoma bearing mice at dose of 400 mg/kg; type: functional; outline: as §1
[3] = Partition coefficient was determined in octanol-saturated sorenson's pH 7.4 phosphate buffer and buffer-saturated octanol.; type: physicochemical; conditions: octanol/Sorensen's phosphate buffer
Outline: (§2)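 Compound shaken 1 h at room temperature in 0.1 M Sorenson's phosphate buffer pre-saturated with octanol, filtered. A known volume was then shaken 1 h with a known volume of buffer-saturated octanol. Aqueous phase and initial filtrate diluted in ethanol, filtered, absorbance read at λmax. P = (aqueous vol × absorbance drop)/(final aqueous absorbance × octanol vol). Mean of at least two determinations.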

Mus musculus [4] = experiment: Percent increase in life span of TLX/5 lymphoma bearing mice at dose of 12.5 mg/kg; type: functional; outline: as §1
Mus musculus [5] = experiment: Percent increase in life span of TLX/5 lymphoma bearing mice at dose of 50 mg/kg; type: functional; outline: as §1
Mus musculus [6] = experiment: Percent increase in life span of TLX/5 lymphoma bearing mice at dose of 25 mg/kg; type: functional
[7] = Solubility in sorensen's phosphate buffer at pH 7.4 and 25 degrees Centigrade.
Mus musculus [8] = experiment: Percent increase in life span of TLX/5 lymphoma bearing mice at dose of 200 mg/kg; type: functional; outline: as §1
Mus musculus [9] = species on record: Mus musculus; experiment: Minimum dose that causes 50% increase in life span in TLX/5 lymphoma bearing animal; type: functional; outline: as §1
Mus musculus [10] = experiment: Percent increase in life span of TLX/5 lymphoma bearing mice at dose of 12.5 mg/kg when 10 % acetone/Oil is given as vehicle; type: functional
Mus musculus [11] = experiment: Percent increase in life span of TLX/5 lymphoma bearing mice at dose of 100 mg/kg when 10 % acetone/Oil is given as vehicle; type: functional
Mus musculus [12] = experiment: Percent increase in life span of TLX/5 lymphoma bearing mice at dose of 50 mg/kg when 10 % acetone/Oil is given as vehicle; type: functional
Mus musculus [13] = experiment: Percent increase in life span of TLX/5 lymphoma bearing mice at dose of 25 mg/kg when 10 % acetone/Oil is given as vehicle; type: functional
Mus musculus [14] = experiment: Percent increase in life span of TLX/5 lymphoma bearing mice at dose of 400 mg/kg when 10 % acetone/Oil is given as vehicle; type: functional
Mus musculus [15] = experiment: Percent increase in life span of TLX/5 lymphoma bearing mice at dose of 200 mg/kg when 10 % acetone/Oil is given as vehicle; type: functional
Mus musculus [16] = experiment: Percent increase in life span of TLX/5 lymphoma bearing mice at dose of 100 mg/kg 200 mg/kg; type: functional; outline: as §1
[17] = Partition coefficient between octanol-saturated sorenson's pH 7.4 phosphate buffer and buffer-saturated octanol.; type: physicochemical; conditions: octanol/Sorensen's phosphate buffer; outline: as §2
Mus musculus [18] = species on record: Mus musculus; experiment: Minimum dose that causes 50% increase in life span in TLX/5 lymphoma bearing mice; type: functional; outline: as §1

SMILES | ILS at 100 mg/kg (Mus musculus [1]) | ILS at 400 mg/kg (Mus musculus [2]) | logD [3] | ILS at 12.5 mg/kg (Mus musculus [4]) | ILS at 50 mg/kg (Mus musculus [5]) | ILS at 25 mg/kg (Mus musculus [6]) | Solubility [7] | ILS at 200 mg/kg (Mus musculus [8]) | Dose (Mus musculus [9]) | ILS at 12.5 mg/kg (Mus musculus [10]) | ILS at 100 mg/kg (Mus musculus [11]) | ILS at 50 mg/kg (Mus musculus [12]) | ILS at 25 mg/kg (Mus musculus [13]) | ILS at 400 mg/kg (Mus musculus [14]) | ILS at 200 mg/kg (Mus musculus [15]) | ILS at 200 mg/kg (Mus musculus [16]) | logD [17] | Dose (Mus musculus [18])
CCC(C)CN(C)/N=N/c1ccc(C(=O)O)cc1 (centres undefined) | 62% | 57% | 1.33 | 7% | 52% | 11% | 0.0162 M l-1 | 60% | 0.0002 mol/kg |  |  |  |  |  |  |  |  | 
CCCCCCCCCCCCN(C)/N=N/c1ccc(C(=O)O)cc1 |  |  |  |  |  |  | 4.13e-6 M l-1 |  |  |  |  |  |  |  |  |  |  | 
CN(Cc1ccccc1)/N=N/c1ccc(C(=O)O)cc1 | 49% | -61% |  | 6% | 7% | 6% |  | -59% |  |  |  |  |  |  |  |  |  | 
CCCCN(C)/N=N/c1ccc(C(=O)O)cc1 | 47% | -31% | 0.97 | 69% | 86% | 82% | 0.0155 M l-1 | 20% | 5.3e-05 mol/kg |  |  |  |  |  |  |  |  | 
CN(C)/N=N/c1ccc(C(=O)O)cc1 | 34% | -34% | -0.44 | 40% | 83% | 72% |  | 0% | 6.2e-05 mol/kg | 19% | 49% | 70% | 51% | -36% | -4% |  |  | 
C#CCN(C)/N=N/c1ccc(C(=O)O)cc1 | 70% | -18% | 0 | 0% | 76% | 36% |  | 40% | 0.00015 mol/kg |  |  |  |  |  |  |  |  | 
C=CCN(C)/N=N/c1ccc(C(=O)O)cc1 | 76% | -25% | 0.32 | 1% | 96% | 11% |  | 56% | 0.00017 mol/kg |  |  |  |  |  |  |  |  | 
CCCCCCN(C)/N=N/c1ccc(C(=O)O)cc1 | 73% | -53% | 1.95 | 0% | 18% | 0% | 0.00298 M l-1 | -8% | 3e-05 mol/kg |  |  |  |  |  |  |  |  | 
CCCCCCCCN(C)/N=N/c1ccc(C(=O)O)cc1 |  |  | 2.77 |  |  |  | 0.000171 M l-1 |  |  |  |  |  |  |  |  |  |  | 
CCCCCCCN(C)/N=N/c1ccc(C(=O)O)cc1 | 9% | -48% | 2.58 | 3% | 5% | 1% | 0.00041 M l-1 | -19% |  |  |  |  |  |  |  |  |  | 
CCN(C)/N=N/c1ccc(C(=O)O)cc1 | 67% | -21% |  | 44% | 79% | 79% |  |  |  |  |  |  |  |  |  | 27% | 0.04 | 7e-05 mol/kg
CCCCCN(C)/N=N/c1ccc(C(=O)O)cc1 | 61% | -61% | 1.49 | 10% | 75% | 108% | 0.00428 M l-1 | -61% | 7.1e-05 mol/kg |  |  |  |  |  |  |  |  | 
CCCN(C)/N=N/c1ccc(C(=O)O)cc1 | 69% | -3% | 0.46 | 13% | 69% | 69% | 0.0368 M l-1 | 57% | 9.4e-05 mol/kg |  |  |  |  |  |  |  |  | 
CC(C)N(C)/N=N/c1ccc(C(=O)O)cc1 | 60% | 35% | 0.34 | 37% | 64% | 90% |  | 45% | 7e-05 mol/kg |  |  |  |  |  |  |  |  | 
CN(C)/N=N/c1[nH]cnc1C(N)=O [DACARBAZINE] | 55% | -11% |  | 55% | 59% | 55% |  | 61% |  |  |  |  |  |  |  |  |  | 
